The values that follow come from ChEMBL document CHEMBL4190293, “Anti-inflammatory Meroterpenoids from Baeckea frutescens” (J Nat Prod, 2017).

Structures are written as SMILES. The source made the active and inactive calls. The calls are words filed in the database; no cut-off is given here.

In assay [1] the test system is RAW264.7. Put plainly: Antiinflammatory activity in mouse RAW264.7 cells assessed as inhibition of LPS-stimulated nitric oxide production pretreated for 2 hrs followed by LPS-stimulation measured after 20 hrs by Griess assay. Type of assay: functional, cell-based. The essentials:
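Murine RAW 264.7 macrophages in DMEM with 10% FBS, seeded at 1 × 10^5 cells/well and grown 12 h. Pretreated with compound for 2 h, then given LPS (1 μg/mL) for 20 h; L-NMMA as positive control. Supernatant nitrite mixed 1:1 with Griess reagent, 10 min at room temperature, absorbance read at 540 nm. IC50 from three independent replicates. Viability checked by Alamar Blue after 20 h.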
(The Griess reaction detects nitrite, a stable product of nitric oxide.)

The target of assay [2] is Transcription factor p65 (Mus musculus) (UniProt Q04207). Nature of the assay: Inhibition of NF-kappaB p65 nuclear translocation in LPS-stimulated mouse RAW264.7 cells pretreated for 2 hrs followed by LPS-stimulation measured after 16 hrs by Western blot analysis. The assay is classed as cell-based. The essentials:
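RAW 264.7 cells exposed to compound at 0.2, 0.4 or 0.8 μM for 2 h, then given 1 μg/mL LPS, or left unstimulated, for 16 h. Lysates made in RIPA buffer, protein quantified by BCA, run on 10% SDS-PAGE and transferred to PVDF. Blots probed for NF-κB p65 with lamin B as internal control, primary antibodies at 4 °C overnight. Mean ± SD of three independent experiments.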

Assay [3] relates to RAW264.7. Nature of the assay: Antiinflammatory activity in mouse RAW264.7 cells assessed as inhibition of LPS-stimulated IL-6 expression at 0.2 to 0.8 uM pretreated for 2 hrs followed by LPS-stimulation measured after 18 hrs by ELISA. The assay is classed as functional, cell-based. The method, boiled down:
(§1)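 RAW 264.7 cells seeded at 1 × 10^6 cells/well in serum-free DMEM for 12 h. Cells pretreated with test compound at 0.2, 0.4 or 0.8 μM for 2 h, then stimulated with LPS (1 μg/mL) for 18 h. TNF-α and IL-6 in the culture supernatant measured by ELISA kit. Mean ± SD of three independent experiments; one-way ANOVA with Dunnett's post hoc test.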

In assay [4] the test system is RAW264.7. Put plainly: Antiinflammatory activity in mouse RAW264.7 cells assessed as inhibition of LPS-stimulated TNFalpha expression pretreated for 2 hrs followed by LPS-stimulation measured after 18 hrs by ELISA. Type of assay: functional, cell-based. The essentials:
as §1

Sequence of Transcription factor p65 (Mus musculus) (Q04207 whole entry): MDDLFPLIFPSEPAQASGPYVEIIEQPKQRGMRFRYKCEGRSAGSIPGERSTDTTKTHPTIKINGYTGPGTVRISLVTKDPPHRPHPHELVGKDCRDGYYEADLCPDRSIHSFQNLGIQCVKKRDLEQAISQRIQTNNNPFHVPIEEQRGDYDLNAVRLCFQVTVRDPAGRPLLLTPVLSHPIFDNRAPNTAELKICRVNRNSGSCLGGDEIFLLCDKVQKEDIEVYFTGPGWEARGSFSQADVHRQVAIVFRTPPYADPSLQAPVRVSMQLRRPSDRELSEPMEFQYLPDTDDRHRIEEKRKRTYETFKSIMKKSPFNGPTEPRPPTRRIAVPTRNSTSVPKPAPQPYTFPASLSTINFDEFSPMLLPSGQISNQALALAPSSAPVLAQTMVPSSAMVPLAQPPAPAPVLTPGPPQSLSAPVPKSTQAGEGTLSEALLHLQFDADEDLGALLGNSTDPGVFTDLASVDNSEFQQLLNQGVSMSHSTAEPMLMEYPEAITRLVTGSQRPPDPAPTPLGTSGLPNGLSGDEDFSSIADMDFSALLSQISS

Regarding `COC1=C(C)C(=O)C2=C(O[C@]3(CC[C@@H]4C[C@@H]3C4(C)C)C[C@@H]2C(C)C)C1(C)C`, the IC50 (as a rule, the point on the concentration scale where inhibition reaches its midpoint) in the assay on RAW264.7 [1] is 3.7 µM. For the compound `C=C1CC[C@@H]2[C@H](C(C)C)C3=C(O[C@@]2(C)CC[C@@H]2[C@@H]1CC2(C)C)C(C)(C)C(OC)=C(C)C3=O`, in the assay with RAW264.7 [1], the IC50 was > 50 µM. With `COC1=C(C)C(=O)C2=C(O[C@]3(CC[C@]45[C@H]([C@H](C(C)C)CC[C@H]4C)[C@@H]35)C[C@H]2C(C)C)C1(C)C`, the IC50 with RAW264.7 [1] turned out to be 30.5 µM. As for `COC1=C(C)C(=O)[C@]2(CC(CCC=C(C)C)=CC[C@H]2C(C)C)C(=O)C1(C)C` (racemic), the IC50 in the assay on RAW264.7 [1] is 6.5 µM. In the case of `COC1=C(C)C2=C(C(=O)C1(C)C)[C@@H](C(C)C)C[C@]1(CC[C@@]3(C(C)C)C[C@@H]13)O2`, the inhibition result (in assay [2]; in the assay on RAW264.7 [4]) was “Dose-dependent effect” in each case. Moreover, the inhibition entry with RAW264.7 [3] was “inactive”. For the same compound, in the assay with RAW264.7 [1], the IC50 was found to be 0.36 µM. Turning to `COC1=C(C)C(=O)[C@@]2(CC=C(CCC=C(C)C)C[C@H]2C(C)C)C(=O)C1(C)C` (racemic), the IC50 in the assay with RAW264.7 [1] was found to be 2.07 µM.

Take `COC1=C(C)C(=O)C2=C(O[C@@]3(CC[C@]45[C@H]([C@H](C(C)C)CC[C@H]4C)[C@@H]35)C[C@@H]2C(C)C)C1(C)C`: the IC50 in the assay with RAW264.7 [1] turned out to be 15.2 µM.

Consider `COC1=C(C)C(=O)C2=C(O[C@]3(C=C4[C@H](C(C)C)CC[C@@H](C)[C@H]4CC3)C[C@@H]2C(C)C)C1(C)C`, for which the IC50 in the assay on RAW264.7 [1] is > 50 µM.

For the compound `COC1=C(C)C2=C(C(=O)C1(C)C)[C@H](C(C)C)C[C@@]1(CC[C@@]3(C(C)C)C[C@@H]13)O2` (racemic), the IC50 in the assay on RAW264.7 [1] was determined as 1.8 µM. `COC1=C(C)C(=O)C2=C(O[C@@]3(C=C4[C@H](C(C)C)CC[C@@H](C)[C@H]4CC3)C[C@H]2C(C)C)C1(C)C`: the half-maximal inhibitory concentration (IC50) in the assay with RAW264.7 [1] was > 50 µM. Regarding `CNC(=N)NCCC[C@H](N)C(=O)O` [TILARGININE], the IC50 with RAW264.7 [1] was found to be 30.9 µM.

For the compound `COC1=C(C)C(=O)C2=C(O[C@@]3(C=C4[C@H](C(C)C)CC[C@@H](C)[C@H]4CC3)C[C@@H]2C(C)C)C1(C)C`, in the assay on RAW264.7 [1], the IC50 amounted to 18.8 µM.
